Shown are actives, neighbours in structure and some others; about 1.8% of the full set was active somewhere.
697 NFkB inh – inhibitors of the PMA/ionomycin-induced NF-kB reporter in 697 B cells; 697 B-cell NF-kB luciferase reporter, 16 h; inhibition, % at 4 µM; hit rate 0.33% among 330,000; AID 435022; in the data active means inhibition above about 35%
Gli-Sufu block – Gli-Sufu pathway antagonism; Sufu-KO-LIGHT fibroblasts, Gli luciferase reporter luminescence; inhibition, % at 5 µM; hit rate 0.74% among 340,000;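 active means inhibition above about 55%, limit read from the data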;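 further: 0% = DMSO-treated cells and 100% = wells with medium but no cells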
Jurkat NFkB inh – inhibitors of the PMA/ionomycin-induced NF-kB reporter in Jurkat cells; PMA/ionomycin-induced NF-kB luciferase reporter, luminescence; inhibition, % at 4 µM; hit rate 0.53% among 330,000; in the data active means inhibition above about 50%
Lipid droplet – hepatic lipid droplet formation modulation; hit rate 0.4% among 240,000; inhibition, % at 6.5 µM; AML12 mouse hepatocytes, oleate lipid droplets, BODIPY imaging;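 active means lipid droplet intensity inhibited by at least 50%, with more than 500 cells counted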
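Test system: AML12 hepatocytes (mouse); reagent: oleate loading, 100 µM; dosing: one dose, 6.5 µM compound; incubation: overnight exposure; signal: fluorescence imaging, 20x objective, two fields per well; read-out basis: % inhibition of corrected integrated BODIPY droplet signal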
H9c2 TAG inh – reduces triacylglycerol accumulation in H9c2 cells. Nile Red lipid (TAG) fluorescence; cells loaded with 200 µM oleic acid. inhibition, % at 12.5 µM. hit rate 0.66% among 230,000;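 active means pattern-corrected inhibition of lipid staining of at least 50% with the nuclear-stain viability signal not falling by more than 50%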;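 further: 0% = DMSO wells and 100% = triacsin C control wells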
hiPSC survival – hiPSC single-cell survival enhancement. ATPlite luminescence; 100% = ROCK inhibitor wells, 0% = DMSO. hit rate 0.044% among 360,000. survival enhancement, % at 20 µM; in the data active means survival enhancement above about 18%;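 further: cells exposed to compounds for 16 hours before the ATP read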
697 NFkB conf – lowers PMA/ionomycin-induced NF-kB signal in 697 B cells. 697 B-cell NF-kB luciferase, 16 h. shares compounds with 697 NFkB inh. inhibition, % at 4 µM. AID 449746. hit rate 35% among 2,000; in the data active means inhibition mostly above about 28%, no sharp cut-off; inactive means mostly below about 22%
Numbers without * were called inactive; i = inactive; u = inconclusive; x = no result given.

SMILES | 697 NFkB inh | Gli-Sufu block | Jurkat NFkB inh | Lipid droplet | H9c2 TAG inh | hiPSC survival | 697 NFkB conf
CCCC1NC(=O)c2cccnc2-n2c1nc1cc(C)cc(C)c1c2=O (stereo not drawn) | x | x | x | x | 19.3 | 4.7 | x
CCSc1ncc(Cl)c(C(=O)Nc2sc3c(c2C(=O)NCc2cccnc2)CCCC3)n1 | 38.0* | 10.2 | 13.8 | x | x | 2.3 | 24.6*
COc1ccc(N2CCN(C(=O)NCc3cccc(OC)c3)CC2)cc1 | 16.0 | -0.2 | 4.6 | -7.6 | x | -0.4 | x
CCN(CC)CCNC(=O)C(=O)NCC1OCCN1S(=O)(=O)c1cccs1 (stereo not drawn) | 6.0 | 3.9 | 4.9 | 7.6 | x | -0.3 | x
Cc1cc(C(=O)c2ccc3ccccc3c2)c(C)o1 | 9.5 | -3.9 | 13.9 | x | -6.5 | -0.3 | x
O=C(/C=C/c1ccc(O)c(O)c1)c1ccccc1O | -276.0 | 12.4 | -18.5 | -0.8 | 24.5 | -0.5 | -179.8
O=C(CSCCO)Nc1ccc(C23CC4CC(CC(C4)C2)C3)cc1 | 56.7* | 15.2 | -43.5 | -6.4 | 24.4 | -3.1 | 65.5*
Cc1nc2cc(-c3cccc(F)c3)nn2c(C)c1CCC(=O)NC(C)CCc1ccco1 (stereo not drawn) | 41.8* | 26.5 | 24.1 | x | -1.6 | 0.5 | 37.2*
CC(=O)Nc1ccc(/C(C)=N/Nc2nc(Nc3ccccc3)nc(N3CCOCC3)n2)cc1 | 53.0* | 26.3 | -19.8 | u | 128.8 | -2.8 | 17.5
CC(=O)N=c1sccn1CC(=O)c1ccc([N+](=O)[O-])cc1 | 35.8* | 3.4 | 9.0 | x | x | 0.4 | 19.1
Cc1cc(C(=O)NC2CCCc3c2cnn3-c2cccc(C)c2C)no1 (stereo not drawn) | i | 33.9 | -53.2 | -2.5 | -27.2 | -0.4 | i
CSc1cc(-c2ccccc2)n(C)c(=O)c1C#N | 6.2 | -4.0 | 12.6 | 3.6 | 5.5 | -0.3 | x
Cc1cc(C)c(S(=O)(=O)Nc2ccc(N(C)C)cc2)c(C)c1-n1cnnn1 | -2.5 | -2.2 | -27.9 | 6.6 | x | 1.0 | x
O=C(CNS(=O)(=O)c1cccc(Cl)c1)Nc1ccc(-c2nc3ccccc3s2)cc1 | -318.6 | -80.7 | -127.3 | -5.5 | x | -1.1 | -229.2
CCN(CC)S(=O)(=O)c1cccc(NC(=O)c2ccc(Sc3nncn3C)c([N+](=O)[O-])c2)c1 | 37.2* | -0.2 | 9.2 | -26.4 | 34.3 | 0.1 | 11.9
Cc1cc(N2CCN(C(=O)c3ccco3)CC2)n2ncc(-c3ccccc3)c2n1 | -52.2 | -38.4 | -79.9 | x | 12.1 | -1.5 | x
Cc1ccc(C(=O)CSc2nnc(COc3cccc(C)c3)o2)cc1 | 49.4* | 5.8 | -4.4 | x | x | -0.8 | 56.9*
CC1CCN(S(=O)(=O)c2cnc(Cl)c(Br)c2)CC1 | 38.0* | 6.8 | -0.5 | -17.9 | x | -1.1 | 23.0
NC(=S)Nc1ncc(C(F)(F)F)cc1Cl | 47.3* | -4.2 | 5.3 | 3.5 | x | 1.6 | -4.7
Cc1cc(N2CCC(C)CC2)n2ncc(-c3ccccc3)c2n1 | -402.1 | 24.9 | -137.5 | x | -1.0 | -1.4 | -305.9
COc1ccc(-c2noc(N3CCC(C(=O)Nc4ccccc4Cl)CC3)n2)cc1 | 39.1* | 4.8 | 19.7 | 8.5 | 14.7 | 0.8 | 19.4
O=S(=O)(c1ccc(Cl)nc1)N1CCCCC1 | 15.7 | 16.8 | -13.4 | -15.6 | x | -0.2 | x
Cc1ccc(NC(=O)C2CCN(c3ncnc4sc(C)c(C)c34)CC2)cc1S(=O)(=O)N(C)C | -40.1 | 40.5 | 0.5 | x | 5.7 | -0.4 | x
Cc1nc([N+](=O)[O-])c(Sc2nc3ccc([N+](=O)[O-])cc3[nH]2)n1Cc1ccccc1 | 36.2* | -1.2 | 4.7 | 20.0 | x | -0.9 | 29.7*
CC(=O)Nc1ccc2[nH]c(C)c(CC=C(Cl)Cl)c(=O)c2c1 | 42.1* | 2.7 | -2.9 | 2.1 | 11.9 | 12.2 | 15.3
COc1ccc(C2NN=C(c3c[nH]c4ccccc34)C2O)cc1 (stereo not drawn) | -23.3 | -20.4 | -57.6 | x | x | 0.0 | x
CC1CCCN(C(=O)C2CCN(C(=O)Nc3ccccc3)CC2)C1 (stereo not drawn) | 8.2 | -8.3 | 10.6 | x | -1.8 | 0.0 | x
